Assay results as given in ChEMBL document CHEMBL4304792, “Cinnamonitrile Adjuvants Restore Susceptibility to β-Lactams against Methicillin-Resistant Staphylococcus aureus” (ACS Med Chem Lett, 2019).
Converted amounts (≈) assume the structure as drawn. The source made the active and inactive calls. The rule behind the calls is not given here.

Key:
HeLa = assay: Cytotoxicity against human HeLa cells by XTT assay; type: cell-based
Procedure, shortened: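 HeLa human cervical cancer cells were exposed to the compounds. Viability was read by XTT colorimetric assay, and IC50 was reported in μM and mg·L–1.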

Staphylococcus aureus [1] = assay: Potentiation of oxacillin induced antibacterial activity against Staphylococcus aureus Mu50 NRS1 assessed as oxacillin MIC at 20 uM measured after 16 to 20 hrs in presence of 2% NaCl by microdilution broth method (reference value: 256 mg/L); type: functional
Staphylococcus aureus [2] = assay: Potentiation of oxacillin induced antibacterial activity against Staphylococcus aureus Mu50 NRS1 assessed as oxacillin MIC at 16 uM measured after 16 to 20 hrs in presence of 2% NaCl by microdilution broth method (reference value: 256 mg/L); type: functional
Staphylococcus aureus [3] = assay: Potentiation of oxacillin induced antibacterial activity against Staphylococcus aureus Mu50 NRS1 assessed as oxacillin MIC at 8 uM measured after 16 to 20 hrs in presence of 2% NaCl by microdilution broth method (reference value: 256 mg/L); type: functional
Staphylococcus aureus [4] = assay: Potentiation of oxacillin induced antibacterial activity against Staphylococcus aureus NRS70 assessed as oxacillin MIC at 16 uM measured after 16 to 20 hrs in presence of 2% NaCl by microdilution broth method (reference value: 64 mg/L); type: functional
Staphylococcus aureus [5] = assay: Potentiation of oxacillin induced antibacterial activity against Staphylococcus aureus NRS70 assessed as oxacillin MIC at 8 uM measured after 16 to 20 hrs in presence of 2% NaCl by microdilution broth method (reference value: 64 mg/L); type: functional
Staphylococcus aureus [6] = assay: Potentiation of oxacillin induced antibacterial activity against Staphylococcus aureus NRS119 assessed as oxacillin MIC at 16 uM measured after 16 to 20 hrs in presence of 2% NaCl by microdilution broth method (reference value: 256 mg/L); type: functional
Staphylococcus aureus [7] = assay: Potentiation of oxacillin induced antibacterial activity against Staphylococcus aureus NRS119 assessed as oxacillin MIC at 8 uM measured after 16 to 20 hrs in presence of 2% NaCl by microdilution broth method (reference value: 256 mg/L); type: functional
Staphylococcus aureus [8] = assay: Potentiation of oxacillin induced antibacterial activity against Staphylococcus aureus MW2 NRS123 assessed as oxacillin MIC at 20 uM measured after 16 to 20 hrs in presence of 2% NaCl by microdilution broth method (reference value: 16 mg/L); type: functional
Staphylococcus aureus [9] = assay: Potentiation of oxacillin induced antibacterial activity against Staphylococcus aureus MW2 NRS123 assessed as oxacillin MIC at 16 uM measured after 16 to 20 hrs in presence of 2% NaCl by microdilution broth method (reference value: 16 mg/L); type: functional
Staphylococcus aureus [10] = assay: Potentiation of oxacillin induced antibacterial activity against Staphylococcus aureus MW2 NRS123 assessed as oxacillin MIC at 8 uM measured after 16 to 20 hrs in presence of 2% NaCl by microdilution broth method (reference value: 16 mg/L); type: functional
Staphylococcus aureus [11] = assay: Potentiation of oxacillin induced antibacterial activity against Staphylococcus aureus USA100-NRS382 assessed as oxacillin MIC at 20 uM measured after 16 to 20 hrs in presence of 2% NaCl by microdilution broth method (reference value: 64 mg/L); type: functional
Staphylococcus aureus [12] = assay: Potentiation of oxacillin induced antibacterial activity against Staphylococcus aureus USA100-NRS382 assessed as oxacillin MIC at 16 uM measured after 16 to 20 hrs in presence of 2% NaCl by microdilution broth method (reference value: 64 mg/L); type: functional
Staphylococcus aureus [13] = assay: Potentiation of oxacillin induced antibacterial activity against Staphylococcus aureus USA100-NRS382 assessed as oxacillin MIC at 8 uM measured after 16 to 20 hrs in presence of 2% NaCl by microdilution broth method (reference value: 64 mg/L); type: functional
Staphylococcus aureus [14] = assay: Potentiation of oxacillin induced antibacterial activity against Staphylococcus aureus USA200-NRS383 assessed as oxacillin MIC at 20 uM measured after 16 to 20 hrs in presence of 2% NaCl by microdilution broth method (reference value: 128 mg/L); type: functional
Staphylococcus aureus [15] = assay: Potentiation of oxacillin induced antibacterial activity against Staphylococcus aureus USA200-NRS383 assessed as oxacillin MIC at 8 uM measured after 16 to 20 hrs in presence of 2% NaCl by microdilution broth method (reference value: 128 mg/L); type: functional
Staphylococcus aureus [16] = assay: Potentiation of oxacillin induced antibacterial activity against Staphylococcus aureus NRS384 assessed as oxacillin MIC at 20 uM measured after 16 to 20 hrs in presence of 2% NaCl by microdilution broth method (reference value: 32 mg/L); type: functional
Staphylococcus aureus [17] = assay: Potentiation of oxacillin induced antibacterial activity against Staphylococcus aureus MRSA252 assessed as oxacillin MIC at 20 uM measured after 16 to 20 hrs in presence of 2% NaCl by microdilution broth method (reference value: 256 mg/L); type: functional
Staphylococcus aureus [18] = assay: Potentiation of oxacillin induced antibacterial activity against Staphylococcus aureus MRSA252 assessed as oxacillin MIC at 16 uM measured after 16 to 20 hrs in presence of 2% NaCl by microdilution broth method (reference value: 256 mg/L); type: functional
Staphylococcus aureus [19] = assay: Antibacterial activity against Staphylococcus aureus MW2 NRS123 measured after 16 to 20 hrs in presence of 2% NaCl by microdilution broth method; type: functional
Staphylococcus aureus [20] = assay: Antibacterial activity against Staphylococcus aureus USA100-NRS382 measured after 16 to 20 hrs in presence of 2% NaCl by microdilution broth method; type: functional
Staphylococcus aureus [21] = assay: Antibacterial activity against Staphylococcus aureus NRS384 measured after 16 to 20 hrs in presence of 2% NaCl by microdilution broth method; type: functional
Staphylococcus aureus [22] = assay: Potentiation of oxacillin induced antibacterial activity against methicillin susceptible Staphylococcus aureus ATCC29213 assessed as reduction in oxacillin MIC at 20 uM measured after 16 to 20 hrs in presence of 2% NaCl by microdilution broth method; type: functional
Procedure, shortened: (§1)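 Oxacillin MIC was measured against methicillin-susceptible strains with the adjuvant fixed at 20 μM. Potentiation was expressed as fold reduction of the oxacillin MIC relative to oxacillin alone.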

Staphylococcus aureus [23] = assay: Potentiation of oxacillin induced antibacterial activity against methicillin susceptible Staphylococcus aureus NRS11 assessed as reduction in oxacillin MIC at 20 uM measured after 16 to 20 hrs in presence of 2% NaCl by microdilution broth method; type: functional; procedure, shortened: as §1
Staphylococcus aureus [24] = assay: Potentiation of oxacillin induced antibacterial activity against methicillin susceptible Staphylococcus aureus NRS72 assessed as reduction in oxacillin MIC at 20 uM measured after 16 to 20 hrs in presence of 2% NaCl by microdilution broth method; type: functional; procedure, shortened: as §1
Staphylococcus aureus [25] = assay: Potentiation of oxacillin induced antibacterial activity against methicillin susceptible Staphylococcus aureus NRS77 assessed as reduction in oxacillin MIC at 20 uM measured after 16 to 20 hrs in presence of 2% NaCl by microdilution broth method; type: functional; procedure, shortened: as §1
Staphylococcus aureus [26] = assay: Antibacterial activity against Staphylococcus aureus NRS70 measured after 16 to 20 hrs in absence of 2% NaCl by microdilution broth method

SMILES | IC50 (HeLa) | MIC (Staphylococcus aureus [1]) | MIC (Staphylococcus aureus [2]) | MIC (Staphylococcus aureus [3]) | MIC (Staphylococcus aureus [4]) | MIC (Staphylococcus aureus [5]) | MIC (Staphylococcus aureus [6]) | MIC (Staphylococcus aureus [7]) | MIC (Staphylococcus aureus [8]) | MIC (Staphylococcus aureus [9]) | MIC (Staphylococcus aureus [10]) | MIC (Staphylococcus aureus [11]) | MIC (Staphylococcus aureus [12]) | MIC (Staphylococcus aureus [13]) | MIC (Staphylococcus aureus [15]) | MIC (Staphylococcus aureus [16]) | MIC (Staphylococcus aureus [17]) | MIC (Staphylococcus aureus [18]) | MIC (Staphylococcus aureus [19]) | MIC (Staphylococcus aureus [20]) | also measured
CS(=O)(=O)/C(C#N)=C/c1cc(Cc2ccc(Cl)c(Cl)c2)ccc1F | 125 µM | 1 µg/mL | 4 µg/mL | 8 µg/mL | 0.5 µg/mL | 8 µg/mL | 1 µg/mL | 0.5 µg/mL | ≤ 0.03 µg/mL | 0.5 µg/mL | 4 µg/mL | 0.25 µg/mL | 1 µg/mL | 1 µg/mL | ≥ 128 µg/mL | 0.06 µg/mL | 128 µg/mL | 256 µg/mL | ≥ 64 µg/mL | ≥ 64 µg/mL | MIC (Staphylococcus aureus [14]): ≥ 128 µg/mL; MIC (Staphylococcus aureus [21]): 32 µg/mL; fold change (FC) (Staphylococcus aureus [22]): 2 - 10; fold change (FC) (Staphylococcus aureus [23]): 2 - 10; fold change (FC) (Staphylococcus aureus [24]): 2 - 10; fold change (FC) (Staphylococcus aureus [25]): 2 - 10; MIC (Staphylococcus aureus [26]): 8 µg/mL (≈ 20.8 µM)
CS(=O)(=O)/C(C#N)=C/c1cc(-c2ccc(Cl)c(Cl)c2)ccc1F | 130 µM | 2 µg/mL | 16 µg/mL | 128 µg/mL | 2 µg/mL | 16 µg/mL | 0.5 µg/mL | 32 µg/mL | 2 µg/mL | 0.5 µg/mL | 1 µg/mL | 1 µg/mL | 2 µg/mL | 4 µg/mL | ≥ 128 µg/mL | 4 µg/mL | 128 µg/mL | 128 µg/mL | 16 µg/mL | 32 µg/mL | MIC (Staphylococcus aureus [14]): ≥ 128 µg/mL; MIC (Staphylococcus aureus [21]): 16 µg/mL; fold change (FC) (Staphylococcus aureus [22]): 2 - 10; fold change (FC) (Staphylococcus aureus [23]): 2 - 10; fold change (FC) (Staphylococcus aureus [24]): 2 - 10; fold change (FC) (Staphylococcus aureus [25]): 2 - 10; MIC (Staphylococcus aureus [26]): 16 µg/mL (≈ 43.2 µM)
CS(=O)(=O)/C(C#N)=C/c1c(F)ccc(Cc2ccc(Cl)c(Cl)c2)c1F | 92 µM | ≤ 0.03 µg/mL | 4 µg/mL | 16 µg/mL | 0.5 µg/mL | 64 µg/mL | 1 µg/mL | 4 µg/mL | ≤ 0.03 µg/mL | 0.5 µg/mL | ≥ 16 µg/mL | ≤ 0.03 µg/mL | 1 µg/mL | 1 µg/mL | ≥ 128 µg/mL | ≤ 0.03 µg/mL | 64 µg/mL | 256 µg/mL | 16 µg/mL | 16 µg/mL | MIC (Staphylococcus aureus [14]): ≥ 128 µg/mL; MIC (Staphylococcus aureus [21]): 16 µg/mL; fold change (FC) (Staphylococcus aureus [22]): 2 - 10; fold change (FC) (Staphylococcus aureus [23]): 2 - 10; fold change (FC) (Staphylococcus aureus [24]): 2 - 10; fold change (FC) (Staphylococcus aureus [25]): 2 - 10; MIC (Staphylococcus aureus [26]): 8 µg/mL (≈ 19.9 µM)
N#C/C(=C\c1cc(Cc2ccc(Cl)c(Cl)c2)ccc1F)S(=O)(=O)c1ccccn1 | 87 µM | ≤ 0.03 µg/mL | 0.03 µg/mL | 128 µg/mL | 0.03 µg/mL | 4 µg/mL | 0.5 µg/mL | 16 µg/mL | 0.25 µg/mL | 0.12 µg/mL | 0.5 µg/mL | 0.12 µg/mL | 0.25 µg/mL | 0.5 µg/mL | ≥ 128 µg/mL | 0.06 µg/mL | 2 µg/mL | 128 µg/mL | 16 µg/mL | 16 µg/mL | MIC (Staphylococcus aureus [14]): ≥ 128 µg/mL; MIC (Staphylococcus aureus [21]): 16 µg/mL; fold change (FC) (Staphylococcus aureus [22]): 2 - 10; fold change (FC) (Staphylococcus aureus [23]): 2 - 10; fold change (FC) (Staphylococcus aureus [24]): 2 - 10; fold change (FC) (Staphylococcus aureus [25]): 2 - 10; MIC (Staphylococcus aureus [26]): 16 µg/mL (≈ 35.8 µM)
CS(=O)(=O)/C(C#N)=C/c1cc(Cc2ccc(Cl)c(Cl)c2)ccc1OC(F)(F)F | 73 µM | ≤ 0.03 µg/mL | 0.12 µg/mL | 8 µg/mL | ≤ 0.03 µg/mL | 0.25 µg/mL | 0.03 µg/mL | 0.06 µg/mL | ≤ 0.03 µg/mL | 0.12 µg/mL | 0.5 µg/mL | ≤ 0.03 µg/mL | 0.06 µg/mL | 0.5 µg/mL | ≥ 128 µg/mL | ≤ 0.03 µg/mL | Active | ≤ 0.03 µg/mL | ≥ 64 µg/mL | ≥ 64 µg/mL | MIC (Staphylococcus aureus [21]): 16 µg/mL; fold change (FC) (Staphylococcus aureus [22]): 2 - 10; fold change (FC) (Staphylococcus aureus [23]): 2 - 10; fold change (FC) (Staphylococcus aureus [24]): 2 - 10; fold change (FC) (Staphylococcus aureus [25]): 2 - 10; MIC (Staphylococcus aureus [26]): 8 µg/mL (≈ 17.8 µM)
